Source: ChEMBL document CHEMBL1765047, “Synthesis and in vivo evaluation of (S)-6-(4-fluorophenoxy)-3-((1-[11C]methylpiperidin-3-yl)methyl)-2-o-tolylquinazolin-4(3H)-one, a potential PET tracer for growth hormone secretagogue receptor (GHSR)” (Bioorg Med Chem, 2011)

Assays:
Lung [1] = assay: Drug uptake in CD1 mouse lung at 0.1 mCi, iv after 90 mins by gamma scintillation counting; assay type: ADME, organism-based; conditions: in vivo, 1.5 h
How it was run: (§1)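 Baseline whole-body distribution in male CD1 mice (23-28 g). Tracer 0.1 mCi in 0.2 mL saline (~4000 mCi/μmol) into lateral tail vein. Cervical dislocation at 10, 30 or 90 min; organs dissected on ice, weighed, gamma-counted alongside injectate aliquots as standards. Reported as %ID/g tissue, mean ± SD, n=5.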

Lung [2] = assay: Drug uptake in CD1 mouse lung at 0.1 mCi, iv after 10 mins by gamma scintillation counting; assay type: ADME, organism-based; conditions: in vivo; how it was run: as §1
Hippocampus [3] = assay: Drug uptake in CD1 mouse hippocampus at 0.1 mCi, iv after 10 mins by gamma scintillation counting; assay type: ADME, organism-based; conditions: in vivo
How it was run: (§2)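 Baseline regional brain study in male CD1 mice (23-28 g) injected via tail vein with 0.1 mCi tracer in 0.2 mL saline (~4000 mCi/μmol). Killed at 10, 30, 60 or 90 min; brain regions dissected on ice, weighed and gamma-counted with injectate standards. Reported as %ID/g tissue, mean ± SD, n=3.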

Cerebellum [4] = assay: Drug uptake in CD1 mouse cerebellum at 0.1 mCi, iv after 10 mins by gamma scintillation counting; assay type: ADME, organism-based; conditions: in vivo; how it was run: as §2
Liver [5] = assay: Drug uptake in CD1 mouse liver at 0.1 mCi, iv after 90 mins in presence of (S)-6-(4-Fluorophenoxy)-3-(piperidin-3-ylmethyl)-2-o-tolylquinazolin-4(3H)-one; assay type: ADME, organism-based; conditions: in vivo, 1.5 h
How it was run: (§3)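 Blockade arm: male CD1 mice (23-28 g) given 1 mg/kg blocker s.c. in saline/alcohol 9:1, or vehicle alone, 15 min before tail-vein tracer (0.1 mCi in 0.2 mL saline, ~4000 mCi/μmol). Killed by cervical dislocation at 90 min; organs dissected on ice, weighed, gamma-counted against injectate standards; %ID/g tissue, mean ± SD, n=5.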

Lung [6] = assay: Drug uptake in CD1 mouse lung at 0.1 mCi, iv after 90 mins in presence of (S)-6-(4-Fluorophenoxy)-3-(piperidin-3-ylmethyl)-2-o-tolylquinazolin-4(3H)-one; assay type: ADME, organism-based; conditions: in vivo, 1.5 h; how it was run: as §3
Blood [7] = assay: Drug uptake in CD1 mouse blood at 0.1 mCi, iv after 10 mins by gamma scintillation counting; assay type: ADME, organism-based; conditions: in vivo; how it was run: as §1
Blood [8] = assay: Drug uptake in CD1 mouse blood at 0.1 mCi, iv after 90 mins in presence of (S)-6-(4-Fluorophenoxy)-3-(piperidin-3-ylmethyl)-2-o-tolylquinazolin-4(3H)-one; assay type: ADME, organism-based; conditions: in vivo, 1.5 h; how it was run: as §3
Blood [9] = assay: Drug uptake in CD1 mouse blood at 0.1 mCi, iv after 30 mins by gamma scintillation counting; assay type: ADME, organism-based; conditions: in vivo, 0.5 h; how it was run: as §1
Cerebellum [10] = assay: Drug uptake in CD1 mouse cerebellum at 0.1 mCi, iv after 30 mins by gamma scintillation counting; assay type: ADME, organism-based; conditions: in vivo, 0.5 h; how it was run: as §2
Hippocampus [11] = assay: Drug uptake in CD1 mouse hippocampus at 0.1 mCi, iv after 30 mins by gamma scintillation counting; assay type: ADME, organism-based; conditions: in vivo, 0.5 h; how it was run: as §2
Hippocampus [12] = assay: Drug uptake in CD1 mouse hippocampus at 0.1 mCi, iv after 60 mins by gamma scintillation counting; assay type: ADME, organism-based; conditions: in vivo, 1 h; how it was run: as §2
Blood [13] = assay: Drug uptake in CD1 mouse blood at 0.1 mCi, iv after 90 mins by gamma scintillation counting; assay type: ADME, organism-based; conditions: in vivo, 1.5 h; how it was run: as §1
[14] = Drug uptake in CD1 mouse testis at 0.1 mCi, iv after 10 mins by gamma scintillation counting; assay type: ADME, organism-based; conditions: in vivo; how it was run: as §1
[15] = Drug uptake in CD1 mouse adrenal at 0.1 mCi, iv after 30 mins by gamma scintillation counting; assay type: ADME, organism-based, Adrenal gland; conditions: in vivo, 0.5 h; how it was run: as §1
Brain [16] = assay: Drug uptake in CD1 mouse brain at 0.1 mCi, iv after 30 mins by gamma scintillation counting; assay type: ADME, organism-based; conditions: in vivo, 0.5 h; how it was run: as §2
Brain [17] = assay: Drug uptake in CD1 mouse brain at 0.1 mCi, iv after 10 mins by gamma scintillation counting; assay type: ADME, organism-based; conditions: in vivo; how it was run: as §2
Hypothalamus [18] = assay: Drug uptake in CD1 mouse hypothalamus at 0.1 mCi, iv after 60 mins by gamma scintillation counting; assay type: ADME, organism-based; conditions: in vivo, 1 h; how it was run: as §2
Muscle tissue [19] = assay: Drug uptake in CD1 mouse muscle at 0.1 mCi, iv after 90 mins in presence of (S)-6-(4-Fluorophenoxy)-3-(piperidin-3-ylmethyl)-2-o-tolylquinazolin-4(3H)-one; assay type: ADME, organism-based; conditions: in vivo, 1.5 h; how it was run: as §3
Heart [20] = assay: Drug uptake in CD1 mouse heart at 0.1 mCi, iv after 30 mins by gamma scintillation counting; assay type: ADME, organism-based; conditions: in vivo, 0.5 h; how it was run: as §1
Muscle tissue [21] = assay: Drug uptake in CD1 mouse muscle at 0.1 mCi, iv after 30 mins by gamma scintillation counting; assay type: ADME, organism-based; conditions: in vivo, 0.5 h; how it was run: as §1
Liver [22] = assay: Drug uptake in CD1 mouse liver at 0.1 mCi, iv after 90 mins by gamma scintillation counting; assay type: ADME, organism-based; conditions: in vivo, 1.5 h; how it was run: as §1
Muscle tissue [23] = assay: Drug uptake in CD1 mouse muscle at 0.1 mCi, iv after 10 mins by gamma scintillation counting; assay type: ADME, organism-based; conditions: in vivo; how it was run: as §1
Heart [24] = assay: Drug uptake in CD1 mouse heart at 0.1 mCi, iv after 10 mins by gamma scintillation counting; assay type: ADME, organism-based; conditions: in vivo; how it was run: as §1
[25] = Drug uptake in CD1 mouse testis at 0.1 mCi, iv after 90 mins in presence of (S)-6-(4-Fluorophenoxy)-3-(piperidin-3-ylmethyl)-2-o-tolylquinazolin-4(3H)-one; assay type: ADME, organism-based; conditions: in vivo, 1.5 h; how it was run: as §3
Cortex [26] = assay: Drug uptake in CD1 mouse cortex at 0.1 mCi, iv after 10 mins by gamma scintillation counting; assay type: ADME, organism-based; conditions: in vivo; how it was run: as §2
Hypothalamus [27] = assay: Drug uptake in CD1 mouse hypothalamus at 0.1 mCi, iv after 90 mins by gamma scintillation counting; assay type: ADME, organism-based; conditions: in vivo, 1.5 h; how it was run: as §2
Liver [28] = assay: Drug uptake in CD1 mouse liver at 0.1 mCi, iv after 10 mins by gamma scintillation counting; assay type: ADME, organism-based; conditions: in vivo; how it was run: as §1
Hypothalamus [29] = assay: Drug uptake in CD1 mouse hypothalamus at 0.1 mCi, iv after 30 mins by gamma scintillation counting; assay type: ADME, organism-based; conditions: in vivo, 0.5 h; how it was run: as §2
Hypothalamus [30] = assay: Drug uptake in CD1 mouse hypothalamus at 0.1 mCi, iv after 10 mins by gamma scintillation counting; assay type: ADME, organism-based; conditions: in vivo; how it was run: as §2
Brain [31] = assay: Drug uptake in CD1 mouse brain at 0.1 mCi, iv after 90 mins by gamma scintillation counting; assay type: ADME, organism-based; conditions: in vivo, 1.5 h; how it was run: as §2
[32] = Lipophilicity, log D of the compound; assay type: physicochemical; conditions: octanol/water
How it was run: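 Computed in silico rather than measured experimentally, for pH 7.4 (log D7.4), using a log P/log D prediction program.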

Cortex [33] = assay: Drug uptake in CD1 mouse cortex at 0.1 mCi, iv after 30 mins by gamma scintillation counting; assay type: ADME, organism-based; conditions: in vivo, 0.5 h; how it was run: as §2
Heart [34] = assay: Drug uptake in CD1 mouse heart at 0.1 mCi, iv after 90 mins in presence of (S)-6-(4-Fluorophenoxy)-3-(piperidin-3-ylmethyl)-2-o-tolylquinazolin-4(3H)-one; assay type: ADME, organism-based; conditions: in vivo, 1.5 h; how it was run: as §3
Muscle tissue [35] = assay: Drug uptake in CD1 mouse muscle at 0.1 mCi, iv after 90 mins by gamma scintillation counting; assay type: ADME, organism-based; conditions: in vivo, 1.5 h; how it was run: as §1
Liver [36] = assay: Drug uptake in CD1 mouse liver at 0.1 mCi, iv after 30 mins by gamma scintillation counting; assay type: ADME, organism-based; conditions: in vivo, 0.5 h; how it was run: as §1
Hippocampus [37] = assay: Drug uptake in CD1 mouse hippocampus at 0.1 mCi, iv after 90 mins by gamma scintillation counting; assay type: ADME, organism-based; conditions: in vivo, 1.5 h; how it was run: as §2
Cortex [38] = assay: Drug uptake in CD1 mouse cortex at 0.1 mCi, iv after 60 mins by gamma scintillation counting; assay type: ADME, organism-based; conditions: in vivo, 1 h; how it was run: as §2
[39] = Drug uptake in CD1 mouse testis at 0.1 mCi, iv after 90 mins by gamma scintillation counting; assay type: ADME, organism-based; conditions: in vivo, 1.5 h; how it was run: as §1
Heart [40] = assay: Drug uptake in CD1 mouse heart at 0.1 mCi, iv after 90 mins by gamma scintillation counting; assay type: ADME, organism-based; conditions: in vivo, 1.5 h; how it was run: as §1
Lung [41] = assay: Drug uptake in CD1 mouse lung at 0.1 mCi, iv after 30 mins by gamma scintillation counting; assay type: ADME, organism-based; conditions: in vivo, 0.5 h; how it was run: as §1
Brain [42] = assay: Drug uptake in CD1 mouse brain at 0.1 mCi, iv after 60 mins by gamma scintillation counting; assay type: ADME, organism-based; conditions: in vivo, 1 h; how it was run: as §2
Cerebellum [43] = assay: Drug uptake in CD1 mouse cerebellum at 0.1 mCi, iv after 60 mins by gamma scintillation counting; assay type: ADME, organism-based; conditions: in vivo, 1 h; how it was run: as §2
Cerebellum [44] = assay: Drug uptake in CD1 mouse cerebellum at 0.1 mCi, iv after 90 mins by gamma scintillation counting; assay type: ADME, organism-based; conditions: in vivo, 1.5 h; how it was run: as §2
[45] = Drug uptake in CD1 mouse testis at 0.1 mCi, iv after 30 mins by gamma scintillation counting; assay type: ADME, organism-based; conditions: in vivo, 0.5 h; how it was run: as §1
Cortex [46] = assay: Drug uptake in CD1 mouse cortex at 0.1 mCi, iv after 90 mins by gamma scintillation counting; assay type: ADME, organism-based; conditions: in vivo, 1.5 h; how it was run: as §2
[47] = Drug uptake in CD1 mouse adrenal at 0.1 mCi, iv after 10 mins by gamma scintillation counting; assay type: ADME, organism-based, Adrenal gland; conditions: in vivo; how it was run: as §1
[48] = Drug uptake in CD1 mouse adrenal at 0.1 mCi, iv after 90 mins in presence of (S)-6-(4-Fluorophenoxy)-3-(piperidin-3-ylmethyl)-2-o-tolylquinazolin-4(3H)-one; assay type: ADME, organism-based, Adrenal gland; conditions: in vivo, 1.5 h; how it was run: as §3
[49] = Drug uptake in CD1 mouse adrenal at 0.1 mCi, iv after 90 mins by gamma scintillation counting; assay type: ADME, organism-based, Adrenal gland; conditions: in vivo, 1.5 h; how it was run: as §1

Drug uptake (Lung [1]): 14.74 % ID/g
Drug uptake (Lung [2]): 26.44 % ID/g
Drug uptake (Hippocampus [3]): 0.6 % ID/g
Drug uptake (Cerebellum [4]): 0.63 % ID/g
Drug uptake (Liver [5]): 14.77 % ID/g
Drug uptake (Lung [6]): 16.28 % ID/g
Drug uptake (Blood [7]): 2.14 % ID/g
Drug uptake (Blood [8]): 2.01 % ID/g
Drug uptake (Blood [9]): 1.87 % ID/g
Drug uptake (Cerebellum [10]): 0.56 % ID/g
Drug uptake (Hippocampus [11]): 0.59 % ID/g
Drug uptake (Hippocampus [12]): 0.71 % ID/g
Drug uptake (Blood [13]): 2.01 % ID/g
Drug uptake [14]: 1.07 % ID/g
Drug uptake [15]: 10.77 % ID/g
Drug uptake (Brain [16]): 0.57 % ID/g
Drug uptake (Brain [17]): 0.54 % ID/g
Drug uptake (Hypothalamus [18]): 0.74 % ID/g
Drug uptake (Muscle tissue [19]): 2.22 % ID/g
Drug uptake (Heart [20]): 3.91 % ID/g
Drug uptake (Muscle tissue [21]): 3.02 % ID/g
Drug uptake (Liver [22]): 13.46 % ID/g
Drug uptake (Muscle tissue [23]): 3.79 % ID/g
Drug uptake (Heart [24]): 5.11 % ID/g
Drug uptake [25]: 2.25 % ID/g
Drug uptake (Cortex [26]): 0.63 % ID/g
Drug uptake (Hypothalamus [27]): 0.86 % ID/g
Drug uptake (Liver [28]): 18.63 % ID/g
Drug uptake (Hypothalamus [29]): 0.58 % ID/g
Drug uptake (Hypothalamus [30]): 0.56 % ID/g
Drug uptake (Brain [31]): 0.54 % ID/g
logD [32]: 4.1
Drug uptake (Cortex [33]): 0.6 % ID/g
Drug uptake (Heart [34]): 3.74 % ID/g
Drug uptake (Muscle tissue [35]): 2.09 % ID/g
Drug uptake (Liver [36]): 14.6 % ID/g
Drug uptake (Hippocampus [37]): 0.65 % ID/g
Drug uptake (Cortex [38]): 0.65 % ID/g
Drug uptake [39]: 1.96 % ID/g
Drug uptake (Heart [40]): 2.94 % ID/g
Drug uptake (Lung [41]): 24.02 % ID/g
Drug uptake (Brain [42]): 0.62 % ID/g
Drug uptake (Cerebellum [43]): 0.59 % ID/g
Drug uptake (Cerebellum [44]): 0.59 % ID/g
Drug uptake [45]: 1.39 % ID/g
Drug uptake (Cortex [46]): 0.66 % ID/g
Drug uptake [47]: 15.57 % ID/g
Drug uptake [48]: 10.02 % ID/g
Drug uptake [49]: 7.87 % ID/g
SMILES: Cc1ccccc1-c1nc2ccc(Oc3ccc(F)cc3)cc2c(=O)n1C[C@H]1CCCN([11CH3])C1
